Test results as given in ChEMBL document CHEMBL1156731, “Antifungal activity of synthetic di(hetero)arylamines based on the benzo[b]thiophene moiety” (2008).
In brackets after ≈: the same amount, converted by molar mass. Activity calls are given as the source filed them. No cut-off for these calls is given here.

Experiments:
Aspergillus fumigatus [1] = assay: Antifungal activity against Aspergillus fumigatus ATCC 46645 after 3 days by broth macrodilution method; type: functional; settings: ATCC 46645, 72 h
Method in brief: (§1)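 Aspergillus inoculum from 3-day SDA subcultures at 30 °C; conidial suspension in 0.85% saline, diluted in RPMI 1640 (L-glutamine, no bicarbonate, 0.165 M MOPS, pH 7.0) to 1-2 × 10^4 CFU/mL. Twofold dilutions 200-0.8 µg/mL from DMSO stock (final DMSO ≤2%); macrodilution per CLSI M38-A, 30 °C, 3 days. MIC = lowest concentration giving 80% turbidity reduction vs drug-free control; MFC by subculture on SDA. Three independent experiments in duplicate.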

Candida albicans [2] = assay: Antifungal activity against Candida albicans ATCC 10231 assessed as red fluorescence stained with FUN1 by flow cytometry; type: functional
Method in brief: (§2)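 Overnight SDA cells suspended in RPMI 1640 at (2.0 ± 0.2) × 10^6 CFU/mL. Twofold dilutions 256 to one µg/mL applied at 35 °C, humid, no agitation, 2, 4 and 24 h. Washed; FUN-1 0.5 µM in PBS/2% glucose (20 min, 35 °C, FL2) or PI 1 µg/mL with 0.125% deoxycholate (~10 min, room temperature, FL3). ≥7500 events; marker included ≤5% of drug-free control cells.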

Aspergillus fumigatus [3] = assay: Antifungal activity against Aspergillus fumigatus ATCC 46645 assessed as red fluorescence stained with PI by flow cytometry; type: functional
Method in brief: (§3)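 Conidia from 4–7-day SDA cultures suspended in water with 0.01% Tween 80 at (2.0 ± 0.2) × 10^6 CFU/mL. Exposed to twofold dilutions 256 to one µg/mL at 35 °C, water bath with agitation, 3, 4 and 24 h. FUN-1 0.5 µM (20 min, 35 °C, FL2) or PI 1 µg/mL (1 h, 35 °C, FL3); ≥7500 events; positive-cell marker set at ≤5% of drug-free controls.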

Aspergillus fumigatus [4] = assay: Antifungal activity against Aspergillus fumigatus ATCC 46645 assessed as red fluorescence stained with FUN1 by flow cytometry; type: functional, organism-based; method in brief: as §3
Aspergillus flavus = assay: Antifungal activity against Aspergillus flavus F44 after 3 days by broth macrodilution method; type: functional; settings: 72 h; method in brief: as §1
Candida albicans [5] = assay: Antifungal activity against Candida albicans ATCC 10231 assessed as red fluorescence stained with PI by flow cytometry; type: functional; method in brief: as §2
Aspergillus niger = assay: Antifungal activity against Aspergillus niger ATCC 16404 after 3 days by broth macrodilution method; type: functional; settings: ATCC 16404, 72 h; method in brief: as §1
Candida albicans [6] = assay: Inhibition of germ tube formation in Candida albicans M1 after 3 hrs by hemocytometer; type: functional, organism-based
Method in brief: (§4)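 Overnight SDA cultures (37 °C) were suspended in NYP medium (N-acetylglucosamine 10^-3 mol/L, YNB 3.35 g/L, proline 10^-3 mol/L, NaCl 4.5 g/L, pH 6.7) at (1.0 ± 0.2) × 10^6 CFU/mL. Compound added at 1/2, 1/4 and 1/8 MIC (1% DMSO final), 3 h at 37 °C. 100 cells counted by hemocytometer; germ tube at least blastospore diameter, pseudohyphae excluded. Mean ± SD, three experiments.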

Microsporum canis = assay: Antifungal activity against Microsporum canis FF1 after 5 days by broth macrodilution method; type: functional; settings: 120 h
Method in brief: (§5)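 Dermatophytes grown 5 days on SDA at 30 °C, subcultured. Conidial suspensions in saline were adjusted in MOPS-buffered RPMI 1640 (pH 7.0) to 1-2 × 10^4 CFU/mL. Macrodilution adapted from CLSI M38-A with 200-0.8 µg/mL twofold dilutions (DMSO ≤2%), incubated at 30 °C for 5 days. MIC at 80% turbidity reduction vs control; MFC by SDA subculture at 30 °C. Triplicate experiments in duplicate.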

Candida albicans [7] = assay: Inhibition of germ tube formation in Candida albicans ATCC 10231 after 3 hrs by hemocytometer; type: functional, organism-based; method in brief: as §4
Candida albicans [8] = assay: Antifungal activity against Candida albicans ATCC 10231 after 48 hrs by broth macrodilution method; type: functional; settings: ATCC 10231, 48 h
Method in brief: (§6)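 Yeasts grown 1 day on SDA at 37 °C, subcultured, suspended in saline and diluted in MOPS-buffered RPMI 1640 (pH 7.0) to 1-2 × 10^3 CFU/mL. Broth macrodilution per CLSI M27-A2, twofold dilutions 200-0.8 µg/mL (DMSO ≤2% final), aerobic, 37 °C, 48 h. MIC = 80% turbidity reduction vs drug-free control; MFC from SDA subculture at 37 °C. Three independent experiments in duplicate.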

Epidermophyton floccosum = assay: Antifungal activity against Epidermophyton floccosum FF9 after 5 days by broth macrodilution method; type: functional; settings: 120 h; method in brief: as §5
Candida albicans [9] = assay: Antifungal activity against Candida albicans D5 after 48 hrs by broth macrodilution method; type: functional; method in brief: as §6
[10] = tested on: Trichophyton mentagrophytes; assay: Antifungal activity against Trichophyton mentagrophytes FF7 after 5 days by broth macrodilution method; type: functional; settings: 120 h; method in brief: as §5
Nakaseomyces glabratus = assay: Antifungal activity against Candida glabrata D10R after 48 hrs by broth macrodilution method; type: functional
Method in brief: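 Broth macrodilution per CLSI M27-A2 (minor modifications). Inoculum 1-2 × 10^3 CFU/mL in RPMI 1640 with L-glutamine, MOPS-buffered 0.165 M, pH 7.0. Twofold dilutions 200-0.8 µg/mL from DMSO stock (final DMSO ≤2%). Aerobic, 37 °C, 48 h. MIC = lowest concentration giving 80% turbidity reduction versus drug-free control. Three independent experiments in duplicate.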

Pichia kudriavzevii = assay: Antifungal activity against Candida krusei ATCC 6258 after 48 hrs by broth macrodilution method; type: functional; settings: ATCC 6258, 48 h; method in brief: as §6
Nannizzia gypsea = assay: Antifungal activity against Microsporum gypseum FF3 after 5 days by broth macrodilution method; type: functional; settings: 120 h; method in brief: as §5
Trichophyton rubrum = assay: Antifungal activity against Trichophyton rubrum FF5 after 5 days by broth macrodilution method; type: functional; settings: 120 h; method in brief: as §5
Candida albicans [11] = assay: Inhibition of germ tube formation in Candida albicans D5 after 3 hrs by hemocytometer; type: functional, organism-based; method in brief: as §4
Candida tropicalis = assay: Antifungal activity against Candida tropicalis ATCC 13803 after 48 hrs by broth macrodilution method; type: functional; settings: ATCC 13803, 48 h; method in brief: as §6

Compound	MFC (Aspergillus fumigatus [1])	MIC (Aspergillus fumigatus [1])	MFC (Aspergillus flavus)	MIC (Aspergillus flavus)	MFC (Aspergillus niger)	MIC (Aspergillus niger)	MFC (Microsporum canis)	MIC (Microsporum canis)	MFC (Candida albicans [8])	MIC (Candida albicans [8])	MFC (Epidermophyton floccosum)	MIC (Epidermophyton floccosum)	MFC (Candida albicans [9])	MIC (Candida albicans [9])	MFC [10]	MIC [10]	MFC (Nakaseomyces glabratus)	MIC (Nakaseomyces glabratus)	MFC (Pichia kudriavzevii)	MIC (Pichia kudriavzevii)	further results
C[C@@H]1[C@H](O)[C@@H](C)/C=C/C=C/C=C/C=C/C=C/C=C/C=C/[C@H](O[C@@H]2O[C@H](C)[C@@H](O)[C@H](N)[C@@H]2O)C[C@@H]2O[C@](O)(C[C@@H](O)C[C@@H](O)[C@H](O)CC[C@@H](O)C[C@@H](O)CC(=O)O[C@H]1C)C[C@H](O)[C@H]2C(=O)O [AMPHOTERICIN B]	4 µg/mL (≈ 4.33 µM)	2 µg/mL (≈ 2.16 µM)	8 µg/mL (≈ 8.66 µM)	2 µg/mL (≈ 2.16 µM)	4 µg/mL (≈ 4.33 µM)	1 µg/mL (≈ 1.08 µM)															Activity (Candida albicans [2]): 60%; Activity (Aspergillus fumigatus [3]): 40%; Activity (Aspergillus fumigatus [4]): Active; Activity (Candida albicans [5]): 40%
CCOC(=O)c1sc2ccccc2c1Nc1ccc(O)cc1O	> 100 µg/mL	> 100 µg/mL	> 100 µg/mL	> 100 µg/mL	> 100 µg/mL	> 100 µg/mL	12.5 µg/mL (≈ 38 µM)	12.5 µg/mL (≈ 38 µM)	> 200 µg/mL	25 µg/mL (≈ 75.9 µM)	12.5 µg/mL (≈ 38 µM)	6.25 µg/mL (≈ 19 µM)	> 50 µg/mL	25 µg/mL (≈ 75.9 µM)	25 µg/mL (≈ 75.9 µM)	12.5 µg/mL (≈ 38 µM)	> 50 µg/mL	25 µg/mL (≈ 75.9 µM)	> 50 µg/mL	25 µg/mL (≈ 75.9 µM)	Activity (Candida albicans [6]): Active; Activity (Candida albicans [7]): Active; MFC (Nannizzia gypsea): 25 µg/mL (≈ 75.9 µM); MIC (Nannizzia gypsea): 12.5 µg/mL (≈ 38 µM); MFC (Trichophyton rubrum): 25 µg/mL (≈ 75.9 µM); MIC (Trichophyton rubrum): 12.5 µg/mL (≈ 38 µM); Activity (Candida albicans [11]): Active; MFC (Candida tropicalis): > 50 µg/mL; MIC (Candida tropicalis): 50 µg/mL (≈ 152 µM)
CCOC(=O)c1sc2ccccc2c1Nc1ccc(OC)cc1OC	> 200 µg/mL	> 200 µg/mL	> 200 µg/mL	> 200 µg/mL	> 200 µg/mL	> 200 µg/mL	> 200 µg/mL	> 200 µg/mL	> 200 µg/mL	> 200 µg/mL	> 200 µg/mL	> 200 µg/mL	> 200 µg/mL	> 200 µg/mL	> 200 µg/mL	> 200 µg/mL	> 200 µg/mL	> 200 µg/mL	> 200 µg/mL	> 200 µg/mL	MFC (Nannizzia gypsea): > 200 µg/mL; MIC (Nannizzia gypsea): > 200 µg/mL; MFC (Trichophyton rubrum): > 200 µg/mL; MIC (Trichophyton rubrum): > 200 µg/mL; MFC (Candida tropicalis): > 200 µg/mL; MIC (Candida tropicalis): > 200 µg/mL
OC(Cn1cncn1)(Cn1cncn1)c1ccc(F)cc1F [FLUCONAZOLE]							128 µg/mL (≈ 418 µM)	128 µg/mL (≈ 418 µM)	> 128 µg/mL	1 µg/mL (≈ 3.27 µM)	16 µg/mL (≈ 52.2 µM)	16 µg/mL (≈ 52.2 µM)	> 128 µg/mL	> 128 µg/mL	32 µg/mL (≈ 104 µM)	16 µg/mL (≈ 52.2 µM)	32 µg/mL (≈ 104 µM)	32 µg/mL (≈ 104 µM)	64 µg/mL (≈ 209 µM)	64 µg/mL (≈ 209 µM)	MFC (Nannizzia gypsea): > 128 µg/mL; MIC (Nannizzia gypsea): > 128 µg/mL; MFC (Trichophyton rubrum): 32 µg/mL (≈ 104 µM); MIC (Trichophyton rubrum): 16 µg/mL (≈ 52.2 µM); MFC (Candida tropicalis): > 128 µg/mL; MIC (Candida tropicalis): 4 µg/mL (≈ 13.1 µM)
CCOC(=O)c1sc2ccccc2c1Nc1ccc(OC)cc1	> 200 µg/mL	> 200 µg/mL	> 200 µg/mL	> 200 µg/mL	> 200 µg/mL	> 200 µg/mL	> 200 µg/mL	> 200 µg/mL	> 200 µg/mL	> 200 µg/mL	> 200 µg/mL	> 200 µg/mL	> 200 µg/mL	> 200 µg/mL	> 200 µg/mL	> 200 µg/mL	> 200 µg/mL	> 200 µg/mL	> 200 µg/mL	> 200 µg/mL	MFC (Nannizzia gypsea): > 200 µg/mL; MIC (Nannizzia gypsea): > 200 µg/mL; MFC (Trichophyton rubrum): > 200 µg/mL; MIC (Trichophyton rubrum): > 200 µg/mL; MFC (Candida tropicalis): > 200 µg/mL; MIC (Candida tropicalis): > 200 µg/mL
